Data reported in ChEMBL document CHEMBL4138058, “Design and synthesis of novel selective estrogen receptor degradation inducers based on the diphenylheptane skeleton” (Medchemcomm, 2017).

How the values were obtained:
[1] = biological target: T1, Estrogen receptor (Homo sapiens) (UniProt P03372); assay: Downregulation of ERalpha expression in human MCF7 cells at 10 uM after 6 hrs by Western blot method relative to beta-actin; type: cell-based
T1 sequence (whole entry): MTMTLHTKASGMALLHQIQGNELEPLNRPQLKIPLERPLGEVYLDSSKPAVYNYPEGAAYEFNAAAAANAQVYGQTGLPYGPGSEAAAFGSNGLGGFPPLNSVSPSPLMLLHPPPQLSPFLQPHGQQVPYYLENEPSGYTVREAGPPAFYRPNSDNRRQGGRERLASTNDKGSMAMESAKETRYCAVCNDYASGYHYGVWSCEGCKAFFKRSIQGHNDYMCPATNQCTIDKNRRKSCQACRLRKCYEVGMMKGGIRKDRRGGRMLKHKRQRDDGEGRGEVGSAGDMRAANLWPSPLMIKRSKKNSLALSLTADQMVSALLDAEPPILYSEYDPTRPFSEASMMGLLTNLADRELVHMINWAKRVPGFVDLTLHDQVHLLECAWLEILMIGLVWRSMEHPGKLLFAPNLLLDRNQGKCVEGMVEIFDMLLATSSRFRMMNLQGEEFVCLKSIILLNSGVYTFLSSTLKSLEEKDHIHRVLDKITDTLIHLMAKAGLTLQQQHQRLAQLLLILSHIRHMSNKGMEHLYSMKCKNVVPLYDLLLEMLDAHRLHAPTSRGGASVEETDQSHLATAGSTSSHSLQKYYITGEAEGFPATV
Summary of the method: (§1)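 MCF-7 cells kept in DMEM with 10% FBS, kanamycin and 10 μg/mL insulin, then exposed to compounds for 6 h. Lysates made in SDS buffer (0.1 M Tris-HCl pH 8.0, 10% glycerol, 1% SDS), boiled, BCA-normalized and run on SDS-PAGE. Blots probed with anti-ERα, AR, AhR or VDR and β-actin or lamin B. Chemiluminescence quantified as target/loading-protein ratio; means ± S.E., n=3.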

[2] = biological target: T2, Aryl hydrocarbon receptor (Homo sapiens, UniProt P35869); assay: Downregulation of AhR expression in human MCF7 cells at 1 uM after 6 hrs by Western blot method relative to lamin B; type: cell-based; conditions: mcf7, 6 h; summary of the method: as §1
T2 sequence (P35869 whole entry): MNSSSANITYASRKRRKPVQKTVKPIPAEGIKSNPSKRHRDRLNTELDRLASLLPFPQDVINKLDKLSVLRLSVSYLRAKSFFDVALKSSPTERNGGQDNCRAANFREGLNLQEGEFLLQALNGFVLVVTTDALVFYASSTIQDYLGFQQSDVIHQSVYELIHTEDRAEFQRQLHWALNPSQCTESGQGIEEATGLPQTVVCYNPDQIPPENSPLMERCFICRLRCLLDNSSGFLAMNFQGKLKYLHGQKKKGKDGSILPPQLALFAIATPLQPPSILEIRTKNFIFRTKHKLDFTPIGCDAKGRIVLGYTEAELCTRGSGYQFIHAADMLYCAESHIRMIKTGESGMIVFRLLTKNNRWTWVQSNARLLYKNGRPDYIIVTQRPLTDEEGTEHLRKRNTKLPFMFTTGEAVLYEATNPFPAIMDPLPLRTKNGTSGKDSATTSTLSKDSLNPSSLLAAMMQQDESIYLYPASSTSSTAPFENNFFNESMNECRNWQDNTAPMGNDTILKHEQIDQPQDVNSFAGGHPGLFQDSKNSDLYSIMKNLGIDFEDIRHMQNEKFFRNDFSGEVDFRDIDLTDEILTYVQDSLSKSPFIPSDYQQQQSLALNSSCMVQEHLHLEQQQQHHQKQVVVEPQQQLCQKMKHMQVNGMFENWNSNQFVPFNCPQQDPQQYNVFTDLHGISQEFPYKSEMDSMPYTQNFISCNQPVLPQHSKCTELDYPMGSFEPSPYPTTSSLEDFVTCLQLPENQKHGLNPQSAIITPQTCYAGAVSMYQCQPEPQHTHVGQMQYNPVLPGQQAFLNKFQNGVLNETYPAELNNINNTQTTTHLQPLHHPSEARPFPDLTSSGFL

- Activity [1]: 44%
- Activity [2]: 87%
SMILES: CCCCCCCCCCNCCOc1ccc(C(CCC)(CCC)c2ccc(O)c(C)c2)cc1C
